Laboratory results reported in ChEMBL document CHEMBL4312006, “A novel chalcone derivative as Nrf2 activator attenuates learning and memory impairment in a scopolamine-induced mouse model” (Eur J Med Chem, 2020).
Active and inactive are the calls of the source. The calls are words filed in the database; no cut-off is given here.

Experiments:
Homo sapiens = species: Homo sapiens; assay: Inhibition of H2O2-stimulated ROS production in […] BV2 cells at 10 uM preincubated for 24 hrs followed by H2O2 stimulation for 20 mins by DCFH-DA dye based assay; type: functional, cell-based
How it was run: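 BV-2 microglial cells pretreated with 10 μM compound for 24 h, then exposed to a series of H2O2 concentrations for 20 min. Intracellular ROS measured by DCFH-DA fluorescence. One-way ANOVA with Tukey's test.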

BV-2 [1] = assay: Cytotoxicity against mouse BV2 cells assessed as reduction in cell viability upto 10 uM incubated for 24 hrs by WST assay; type: cell-based; details: bv-2, 24 h
How it was run: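 BV-2 cells incubated with compound concentrations up to 10 µM for 24 h at 37 °C. Ez-Cytox WST reagent added for 1 h and formazan absorbance read at 450 nm.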

[2] = molecular target: T1, Nuclear factor erythroid 2-related factor 2 (Mus musculus) (UniProt Q60795); assay: Activation of NRF2 in mouse BV2 cells assessed as increase in nuclear NRF2 level at 10 uM incubated for 2 hrs by Western blot analysis; type: cell-based
T1 sequence (whole entry): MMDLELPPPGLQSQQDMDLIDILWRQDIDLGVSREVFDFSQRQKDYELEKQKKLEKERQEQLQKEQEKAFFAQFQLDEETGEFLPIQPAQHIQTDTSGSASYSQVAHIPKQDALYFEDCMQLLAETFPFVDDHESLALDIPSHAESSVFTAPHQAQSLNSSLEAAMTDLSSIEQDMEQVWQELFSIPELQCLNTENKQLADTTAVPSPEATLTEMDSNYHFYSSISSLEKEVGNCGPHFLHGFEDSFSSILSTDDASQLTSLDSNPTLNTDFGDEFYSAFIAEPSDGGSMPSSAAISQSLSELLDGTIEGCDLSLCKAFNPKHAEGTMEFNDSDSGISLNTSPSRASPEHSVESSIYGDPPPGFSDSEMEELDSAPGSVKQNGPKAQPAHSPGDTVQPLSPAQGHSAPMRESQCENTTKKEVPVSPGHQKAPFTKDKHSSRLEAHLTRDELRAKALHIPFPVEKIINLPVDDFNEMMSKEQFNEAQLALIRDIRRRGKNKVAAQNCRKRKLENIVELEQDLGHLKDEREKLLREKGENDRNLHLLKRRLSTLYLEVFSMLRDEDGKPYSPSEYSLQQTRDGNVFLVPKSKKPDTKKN
How it was run: (§1)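 BV-2 cells washed in ice-cold PBS and lysed on ice for 40 min in RIPA buffer with protease inhibitors. Nuclear fractions prepared separately. 10 μg protein run on SDS-PAGE and blotted to PVDF. Membranes blocked in 5% skim milk/TBST and probed overnight at 4 °C for Nrf2, HO-1, GCLM or SOD1. HRP secondary with ECL detection. Band densities normalised to Lamin B1 or β-actin.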

[3] = molecular target: T1, Nuclear factor erythroid 2-related factor 2 (Mus musculus); assay: Activation of NRF2 in mouse BV2 cells assessed as increase in nuclear NRF2 level incubated for 6 hrs by Western blot analysis; type: cell-based; how it was run: as §1
[4] = molecular target: T1, Nuclear factor erythroid 2-related factor 2 (Mus musculus); assay: Activation of NRF2 in mouse BV2 cells assessed as increase in total NRF2 level at 0.1 to 10 uM incubated for 6 hrs by Western blot analysis; type: cell-based; how it was run: as §1
[5] = molecular target: T1, Nuclear factor erythroid 2-related factor 2 (Mus musculus); assay: Activation of NRF2 in mouse BV2 cells assessed as upregulation of HO1 at 20 uM by ELISA relative to control; type: cell-based
[6] = molecular target: T1, Nuclear factor erythroid 2-related factor 2 (Mus musculus); assay: Activation of NRF2 in mouse BV2 cells assessed as increase in HO1 mRNA level at 0.1 to 10 uM incubated for 8 hrs by qRT-PCR analysis; type: cell-based
How it was run: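 BV-2 microglia grown in RPMI 1640 with 10% FBS, 2.05 mM L-glutamine and penicillin-streptomycin at 37 °C, 5% CO2. Cells exposed to a range of compound concentrations for 8 h. Ho-1 or Gclm mRNA measured by qRT-PCR and expressed relative to untreated control. Means ± SEM, one-way ANOVA with Dunnett's test.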

[7] = molecular target: T1, Nuclear factor erythroid 2-related factor 2 (Mus musculus); assay: Activation of NRF2 in mouse BV2 cells assessed as increase in GCLM protein expression at 10 uM incubated for 12 hrs by Western blot analysis; type: cell-based; how it was run: as §1
BV-2 [8] = assay: Inhibition of H2O2-stimulated ROS accumulation in mouse BV2 cells preincubated for 24 hrs followed by H2O2 stimulation for 20 mins by DCFH-DA dye based fluorescence microscopy; type: functional, cell-based
How it was run: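 BV-2 cells treated with a range of compound concentrations for 24 h at 37 °C. Loaded with 40 μM DCFH-DA for 40 min, then 300 μM H2O2 added for 20 min in the dark. Cells washed with PBS and DCF fluorescence imaged by digital microscopy.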

[9] = molecular target: T1, Nuclear factor erythroid 2-related factor 2 (Mus musculus); assay: Activation of NRF2 in mouse BV2 cells assessed as increase in SOD activity incubated for 24 hrs by WST-1 based assay; type: cell-based
How it was run: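 BV-2 cells (1.0×10^6) treated with compound for 24 h, or for 6 h followed by 400 μM H2O2 for 18 h. Cells washed, sonicated in ice-cold PBS and centrifuged; supernatant assayed by WST-1/superoxide inhibition. Activity derived from the IC50 of the inhibition curve and given as U/mg protein (1 U = 50% inhibition of WST-1 reduction).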

Mus musculus [10] = assay: Antioxidant activity in mouse assessed as inhibition of scopolamine-induced reduction in SOD activity at 30 mg/kg, po administered for 5 days and measured on day 5 by WST-1 based assay; type: functional, organism-based
How it was run: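 Male C57BL/6N mice (10 weeks) dosed 30 mg/kg/day compound in saline by oral gavage for 5 days, with scopolamine 2 mg/kg i.p. Hippocampus homogenised in sucrose buffer (pH 7.4) and centrifuged 40 min at 4 °C. SOD activity in the supernatant measured by WST-1 kit and given as U/mg protein. One-way ANOVA with Tukey's test.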

Mus musculus [11] = assay: Cognition enhancing effect in C57BL/6 mouse model of scopolamine-induced amnesia assessed as increase in […] percentage at 30 mg/kg, po administered for 5 days and measured on day 5 after 30 mins of scopolamine stimulation by Y-maze test; type: functional, organism-based
How it was run: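 Male C57BL/6N mice given 30 mg/kg/day compound in saline by gavage for 5 days. Scopolamine 2 mg/kg in saline given i.p. 30 min before testing on the last day. Mice handled daily for 7 days beforehand. Free exploration of a three-arm Y-maze for 10 min, with entries scored manually (all four paws). Alternation = consecutive entries into three different arms.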

Mus musculus [12] = assay: Cognition enhancing effect in C57BL/6 mouse model of scopolamine-induced amnesia assessed as increase in latency to enter dark room at 30 mg/kg, po administered for 5 days and measured on day 5 after 30 mins of scopolamine stimulation by passive avoidance test relative to control; type: functional
How it was run: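 Male C57BL/6N mice given 30 mg/kg/day compound in saline orally for 5 days. Scopolamine 1 mg/kg i.p. given on day 4, 30 min before the acquisition trial. Step-through latency recorded in the passive avoidance test.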

[13] = Stability in human liver microsomes assessed as compound remaining after 30 mins; type: ADME, Microsome; details: read-out: Stability
[14] = Stability in human plasma assessed as compound remaining after 30 mins; type: ADME, cell-free; details: read-out: Stability
CYP2C19 = CYP2C19 (Homo sapiens, UniProt P33261); assay: Inhibition of CYP2C19 (unknown origin) assessed as remaining activity relative to control; type: ADME
Chain of CYP2C19 (P33261 whole entry): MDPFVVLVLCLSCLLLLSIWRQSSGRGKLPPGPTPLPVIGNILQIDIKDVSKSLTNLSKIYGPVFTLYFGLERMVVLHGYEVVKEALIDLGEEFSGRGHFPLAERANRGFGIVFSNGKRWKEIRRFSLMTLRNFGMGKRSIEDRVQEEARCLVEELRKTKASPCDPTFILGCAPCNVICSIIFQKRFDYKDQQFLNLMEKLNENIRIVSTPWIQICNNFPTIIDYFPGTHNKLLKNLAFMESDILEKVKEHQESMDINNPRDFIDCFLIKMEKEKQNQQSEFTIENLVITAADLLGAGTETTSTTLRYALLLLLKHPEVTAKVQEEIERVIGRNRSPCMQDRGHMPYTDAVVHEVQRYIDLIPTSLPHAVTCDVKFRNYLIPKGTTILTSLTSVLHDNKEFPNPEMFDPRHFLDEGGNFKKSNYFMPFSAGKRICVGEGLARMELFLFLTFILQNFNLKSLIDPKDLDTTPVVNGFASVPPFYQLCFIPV

CYP3A4 = CYP3A4 (Homo sapiens, UniProt P08684); assay: Inhibition of CYP3A4 (unknown origin) assessed as remaining activity relative to control; type: ADME
Chain of CYP3A4 (P08684 whole entry): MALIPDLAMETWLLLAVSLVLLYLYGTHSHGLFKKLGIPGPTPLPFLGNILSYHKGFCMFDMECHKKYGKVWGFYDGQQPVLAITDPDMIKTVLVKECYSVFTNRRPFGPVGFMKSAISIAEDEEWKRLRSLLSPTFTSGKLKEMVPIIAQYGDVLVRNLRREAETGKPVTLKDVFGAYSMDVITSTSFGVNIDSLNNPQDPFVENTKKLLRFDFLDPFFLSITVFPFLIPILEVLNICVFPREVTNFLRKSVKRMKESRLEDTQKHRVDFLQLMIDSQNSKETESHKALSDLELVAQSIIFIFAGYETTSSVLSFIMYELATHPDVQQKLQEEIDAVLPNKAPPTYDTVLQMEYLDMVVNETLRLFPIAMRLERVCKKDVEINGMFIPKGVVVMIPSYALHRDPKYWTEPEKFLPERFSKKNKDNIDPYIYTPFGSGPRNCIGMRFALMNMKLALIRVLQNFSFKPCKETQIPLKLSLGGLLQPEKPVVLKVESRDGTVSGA

With `CN1CCN(C(=O)COc2ccc(C(=O)/C=C/c3ccccc3C(F)(F)F)cc2)CC1.Cl` the inhibition (Homo sapiens) was “Active”, the activity (BV-2 [1]) was “Non-Toxic” and the Activity [2] was “Active”. For the same compound, the Activity [3] was “Dose-dependent effect”, the Activity [4] was “Active” and the Activity [5] was 589%. For the same compound, the Activity [6] was “Active”, the fold change (FC) [7] was over 15 and the inhibition (BV-2 [8]) was “Dose-dependent effect”. For the same compound, the Activity [9] was “Dose-dependent effect”, the Activity (Mus musculus [10]) was “Active” and the Activity (Mus musculus [11]) was “Active”. For the same compound, the activity (Mus musculus [12]) was over 70%, the remaining at 0.5 h [13] was 16.1% and the remaining at 0.5 h [14] was over 100%. It also gave an activity (CYP2C19) of 79.3% and an activity (CYP3A4) of over 100%.
